Source: PubChem
The list is not random: actives were taken first. Their share in the collection is about 2.4%.
rRNA inh HTS: reduced GFP signal of wild-type E. coli, primary screen, bacterial rRNA inhibitor project, GFP/RFP fluorescence, OD600, single point; E. coli WT GFP vs humanized-ribosome RFP mutants, 24 h; active compounds read low; DMSO median 0, no signal -100; actives 1.6% (n = 350,000); GFP signal change (wild-type ribosome), % (test concentration not listed); AID 720706, 2013;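 active = significant combined selectivity score with lowered wild-type GFP, culture density cut under 30%, mutant RFP and density less affected; inactive = any of these conditions unmet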
ARNT-TACC3 inh: disruptors of ARNT/TACC3 protein interaction, primary screen, biochemical, AlphaScreen, single concentration; inhibition, % at 9.99 µM; actives 0.66% (n = 390,000); AlphaScreen His-ARNT PAS-B/GST-TACC3 binding, luminescence; TACC3 fragment carries E629A point mutation; Transforming acidic coiled-coil-containing protein 3 (Homo sapiens), Q9Y6A5; AID 623870, 2012;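 active = mean inhibition of replicates at least 50% and at least half of replicates each reaching 50%; inconclusive = half or more replicates reach 50% but mean below 50%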;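 note: 0% = complete ARNT plus TACC3 wells and 100% = ARNT alone without TACC3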
CASP6 VEID inh: human caspase-6 inhibitors, primary screen, biochemical, VEID-R110 fluorescence, single point, set 2 | AID 686996, 2013 | P55212 | purified caspase-6, Z-VEID-R110 cleavage fluorescence | actives 0.53% (n = 350,000) | inhibition, % at 12.5 µM;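 active = mean inhibition across replicates at least about 35%, with every replicate also reaching that limit, limit read from the data; inconclusive = only one of the two criteria met; inactive = neither criterion met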;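 note: 0% = median of neutral control wells and 100% = no fluorescence left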
ERAP1 inh: human ERAP1 aminopeptidase inhibitors, primary screen, biochemical, single point, plate reader; Endoplasmic reticulum aminopeptidase 1 (Homo sapiens), Q9NZ08; recombinant ERAP1, Leu-AMC fluorescence, 60 min; inhibition, % at 10.7 µM; actives 0.15% (n = 340,000); AID 652197, 2013;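 active = mean replicate inhibition of at least 30%, or all replicates individually reaching that 30% level; inactive = mean below 30% and not every replicate reaching it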;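 note: 0% = neutral control wells and 100% = L-leucinethiol positive control wells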
Target sequence (Q9NZ08 whole entry, looked up): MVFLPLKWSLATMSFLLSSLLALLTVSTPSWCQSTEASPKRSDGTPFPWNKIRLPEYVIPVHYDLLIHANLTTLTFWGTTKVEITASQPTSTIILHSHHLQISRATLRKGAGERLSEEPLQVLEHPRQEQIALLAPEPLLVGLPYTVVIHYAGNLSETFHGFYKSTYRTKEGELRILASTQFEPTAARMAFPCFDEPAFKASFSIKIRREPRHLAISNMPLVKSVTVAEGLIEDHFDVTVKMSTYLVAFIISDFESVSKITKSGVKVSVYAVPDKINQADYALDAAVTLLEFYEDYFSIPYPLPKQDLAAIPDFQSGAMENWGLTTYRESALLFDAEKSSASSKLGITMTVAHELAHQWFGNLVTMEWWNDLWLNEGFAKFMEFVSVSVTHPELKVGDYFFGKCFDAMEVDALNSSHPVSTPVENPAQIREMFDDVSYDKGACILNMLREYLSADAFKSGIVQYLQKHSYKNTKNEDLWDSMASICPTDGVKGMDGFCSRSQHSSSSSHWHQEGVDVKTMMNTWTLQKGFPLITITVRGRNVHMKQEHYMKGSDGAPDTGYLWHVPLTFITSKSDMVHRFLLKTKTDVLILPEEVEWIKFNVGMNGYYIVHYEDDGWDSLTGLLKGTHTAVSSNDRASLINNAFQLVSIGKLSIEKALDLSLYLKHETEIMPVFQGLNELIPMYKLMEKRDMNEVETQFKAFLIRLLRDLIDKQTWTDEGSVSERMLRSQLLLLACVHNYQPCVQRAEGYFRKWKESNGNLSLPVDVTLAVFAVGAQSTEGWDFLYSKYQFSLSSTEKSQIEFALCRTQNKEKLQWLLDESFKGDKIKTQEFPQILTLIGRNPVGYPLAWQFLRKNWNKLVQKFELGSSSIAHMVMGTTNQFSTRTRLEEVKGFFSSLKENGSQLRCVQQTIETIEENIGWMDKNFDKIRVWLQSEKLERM
PGC1a acetyl inh: inhibitors of PGC1a acetylation signal, primary screen, cell-based, U2OS, AlphaScreen, inhibitor mode; AlphaScreen anti-acetyl-lysine; with virally co-expressed GCN5 acetyltransferase; inhibition, % at 15.6 µM; actives 0.17% (n = 350,000);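 active = every replicate shows inhibition of at least 40%; inconclusive = mean inhibition at least 40% but some replicate below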;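 note: 0% = neutral control wells and 100% = positive control wells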
S100A4 MyoIIA: inhibitors of S100A4-myosin IIA peptide binding, primary screen, biochemical, fluorescence polarization, TAMRA-MyoIIA peptide | Protein S100-A4 (Homo sapiens), P26447 | inhibition, % at 10.7 µM | actives 0.14% (n = 360,000) | AID 652163, 2013;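 active = mean inhibition of at least 70% across replicates, with every replicate also reaching that level; inconclusive = mean inhibition reaches 70% but some replicates fall short; inactive = mean inhibition below 70%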
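Test system – S100A4 monomer (human) · Compound – single-point compound testing · Schedule – 5 min incubation before reading · Probe or stimulus – TAMRA-labelled myosin IIA heavy-chain peptide probe, 5 nM · Benchmarks – neutral control DMSO, positive control TFP · Medium – Calcium-containing HEPES buffer, pH 7.2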
AID977621: growth inhibition of wild-type GFP E. coli, dose response, H69 mutant RFP, cherry-pick | shares compounds with rRNA inh HTS | E. coli wild-type GFP strain growth, fluorescence, 24 h | 1,900 tested, under 10 active | activity change, negative = inhibition at 50 µM | AID 977621, 2014;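 active = Wild-type ribosome reporter drop at least double the humanized mutant ribosome reporter drop, growth loss under a set limit; inconclusive = no clear call, values can overlap the other calls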;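 note: wild-type GFP and H69 mutant RFP strains grown together 50/50 in each well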
AID977628: E. coli growth inhibition, wild-type GFP versus h24 humanized RFP strain, dose response, h24 mutant RFP vs wild-type GFP, cherry-pick | E. coli WT GFP strain growth, fluorescence, 24 h | activity change, negative = inhibition at 50 µM | AID 977628, 2014 | 1,900 tested, under 10 active | shares compounds with rRNA inh HTS;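 active = compound lowering the normal-ribosome reporter at least twice as much as the humanized-ribosome reporter, growth loss under a set limit; inconclusive = no clear call, values can overlap the other calls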;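 note: wild-type GFP and h24 humanized RFP strains co-cultured 1 to 1 per well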
Starred values were filed as active, the others as inactive; u = inconclusive; x = no result shown.

SMILES	rRNA inh HTS	ARNT-TACC3 inh	CASP6 VEID inh	ERAP1 inh	PGC1a acetyl inh	S100A4 MyoIIA	AID977621	AID977628
Nn1c(SCCOc2ccccc2)nnc1-c1cccnc1	9.1	-2.0	-4.9	10.3	2.1	-2.2	x	x
Cc1cccc(-c2cc3nc4c(c(N5CCOCC5)n3n2)CCCC4)c1	-32.6*	21.4	-2.1	-2.3	-15.9	49.2	-16.9	u
CO[C@H]1CN(C)C(=O)c2ccc(NC(C)=O)cc2OC[C@@H](C)N(C(=O)CN(C)C)C[C@H]1C	2.6	-8.7	x	x	1.8	x	x	x
CCOc1ccc(CN(C)C(=O)c2ccc(NS(=O)(=O)c3ccc4[nH]c(=O)[nH]c4c3)cc2)cc1	-17.0*	3.5	3.8	-2.5	3.5	0.2	-24.7	u
Cn1cnc(S(=O)(=O)N2C[C@H](O)COC[C@H]3O[C@H](CC(=O)NC4CCC4)CC[C@@H]32)c1	3.7	0.3	x	x	-29.1	x	x	x
CCCC(=O)NC(c1ccc(C)cc1)c1ccc2cccnc2c1O (stereo not drawn)	x	-23.6	x	x	24.9	x	x	x
CN(C)CCCNC(=O)C[C@H]1CC[C@H](NS(=O)(=O)c2ccc(F)cc2)[C@H](CO)O1	2.1	-5.1	1.7	1.2	-6.4	4.2	x	x
O=C(C[C@H]1CC[C@H]2[C@@H](COC[C@H](O)CN2Cc2cocn2)O1)NCc1cccc(F)c1	4.5	-5.4	-0.8	-3.2	-7.0	35.8	x	x
COc1ccc(N(CCC(=O)O)S(=O)(=O)c2ccc(C)cc2C)cc1	-17.1*	0.4	1.7	5.4	x	-0.7	3.83	-9.34
CC(C)n1c2ccccc2c2cc([N+](=O)[O-])ccc21	5.4	-2.0	1.8	1.5	x	1.2	x	x
Cc1ccc(Cn2c(N/N=C/c3ccncc3)nc3c2c(=O)n(C)c(=O)n3C)cc1	-10.1	4.6	4.1	0.1	2.8	-4.4	x	x
COc1ccccc1CNC(=O)CN1C(=O)NC(c2ccccc2)(c2ccccc2)C1=O	-16.4*	x	0.6	0.8	2.7	-10.6	-0.42	x
C[C@@H](NC(=O)C[C@@H]1CC[C@H](NC(=O)CN2CCOCC2)[C@@H](CO)O1)c1ccccc1	3.3	2.9	0.0	0.9	1.1	-3.0	x	x
Nc1cc([N+](=O)[O-])ccc1Nc1ccc(O)cc1	-24.1*	5.2	3.4	2.0	1.1	-8.5	x	u
COc1ccc2c3c(n(C)c2c1)[C@@H](CO)N(C(=O)CN(C)C)CC31CN(S(C)(=O)=O)C1	3.2	x	x	0.7	6.5	-4.3	x	x
CNC[C@H]1OCCCC[C@H](C)Oc2ccc(NS(=O)(=O)c3ccc(OC)cc3)cc2C(=O)N([C@@H](C)CO)C[C@@H]1C	-0.4	21.2	-1.2	-0.8	7.8	-10.9	x	x
Cc1cc(C(=O)Nc2cccc3c2O[C@H](CN(C)S(=O)(=O)c2ccc(Cl)cc2)[C@H](C)CN([C@@H](C)CO)C3=O)n(C)n1	-24.5*	4.6	2.4	-1.7	-0.4	-1.3	-20.1	u
COc1ccccc1-c1cc(C(F)(F)F)nc(S(=O)(=O)CCCC(=O)Nc2cc(C)on2)n1	x	20.3	x	x	15.9	x	x	x
Cc1cc(C)cc(NS(=O)(=O)c2cc(C(=O)NCc3ccccn3)ccc2Cl)c1	-20.0*	x	0.6	0.5	x	3.8	-3.18	-8.03
